Drawing on ChEMBL document CHEMBL1131306, “Novel and specific respiratory syncytial virus inhibitors that target virus fusion” (J Med Chem, 1998), this text covers IC50 for 15 molecules.

Common to all, as to assay type: functional, organism-based
One test relates to Human alphaherpesvirus 1. Kind of test: Inhibitory concentration was evaluated against herpes simplex 1,strain patton. The essentials:
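HSV-1 strain Patton in African green monkey kidney (Vero) cells, seeded 4 × 10^4/well on day 0. Compound added day 1 as 10 two-fold dilutions, at least in duplicate, then virus added. Growth measured by ELISA 28 h post-infection. IC50 = 50% growth inhibition, averaged; repeated in two different weeks, retested if over 2-fold apart.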

For another test, the system named is Human orthopneumovirus. The test is described as follows: Inhibitory concentration was evaluated against human respiratory syncytial virus,(HRSV) strain A2. In short, it runs like this:
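HRSV strain A2 (160 PFU/well) on human foreskin fibroblasts seeded 4 × 10^4/well day 0. Compound added day 1, serially diluted 2-fold over 10 concentrations, at least in duplicate. After 4 days at 37 °C, virus growth quantified by ELISA. IC50 = 50% growth inhibition, averaged; tested in two separate weeks, retested if values differed over 2-fold.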

For a further test, the system named is Human betaherpesvirus 5. Kind of test: Inhibitory concentration was evaluated against human cytomegalovirus (HCMV),strain Ad169. The essentials:
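HCMV Ad169 engineered to encode β-glucuronidase. Human foreskin fibroblasts seeded 4 × 10^4/well on day 0. Compound added day 1 as 10 two-fold dilutions, each at least in duplicate, then virus added. Growth read as β-glucuronidase in culture on day 4. IC50 averaged; each compound run at least twice in different weeks, retested if IC50s differed over 2-fold.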

On to `CCCN(CCC)S(=O)(=O)c1cccc(Nc2nc(Nc3cccc(S(=O)(=O)N(CCC)CCC)c3)nc(Nc3ccc(-c4ccc(Nc5nc(Nc6cccc(S(=O)(=O)N(CCC)CCC)c6)nc(Nc6cccc(S(=O)(=O)N(CCC)CCC)c6)n5)cc4S(=O)(=O)O)c(S(=O)(=O)O)c3)n2)c1`, for which the IC50 in the test with Human alphaherpesvirus 1, in the test with Human orthopneumovirus and in the test with Human betaherpesvirus 5 was above 25 µM in each case.
As for `NC(=O)CCNS(=O)(=O)c1cccc(Nc2nc(Nc3cccc(S(=O)(=O)NCCC(N)=O)c3)nc(Nc3ccc(-c4ccc(Nc5nc(Nc6cccc(S(=O)(=O)NCCC(N)=O)c6)nc(Nc6cccc(S(=O)(=O)NCCC(N)=O)c6)n5)cc4S(=O)(=O)O)c(S(=O)(=O)O)c3)n2)c1`, the figures for the IC50 in the test on Human alphaherpesvirus 1, in the test with Human orthopneumovirus and in the test with Human betaherpesvirus 5 were above 25 µM, 0.24 µM and 1.2 µM, respectively.
In the same order, the values of `O=S(=O)(O)c1cc(Nc2nc(Nc3cccc(S(=O)(=O)N(CCO)CCO)c3)nc(Nc3cccc(S(=O)(=O)N(CCO)CCO)c3)n2)ccc1-c1ccc(Nc2nc(Nc3cccc(S(=O)(=O)N(CCO)CCO)c3)nc(Nc3cccc(S(=O)(=O)N(CCO)CCO)c3)n2)cc1S(=O)(=O)O` are 14.7 µM, 0.09 µM and 2.3 µM.
For `Cc1cc(-c2cc(C)c(Nc3nc(Nc4cccc(S(=O)(=O)N(CCC(N)=O)CCC(N)=O)c4)nc(Nc4cccc(S(=O)(=O)N(CCC(N)=O)CCC(N)=O)c4)n3)cc2S(=O)(=O)O)c(S(=O)(=O)O)cc1Nc1nc(Nc2cccc(S(=O)(=O)N(CCC(N)=O)CCC(N)=O)c2)nc(Nc2cccc(S(=O)(=O)N(CCC(N)=O)CCC(N)=O)c2)n1`, the half-maximal inhibitory concentration (IC50) (commonly the concentration that inhibits the measured activity by half) came out at 20 µM in the test with Human alphaherpesvirus 1, 0.25 µM in the test on Human orthopneumovirus and 20.5 µM with Human betaherpesvirus 5.
In turn, `NC(=O)CCN(CCC(N)=O)C(=O)c1cccc(Nc2nc(Nc3cccc(C(=O)N(CCC(N)=O)CCC(N)=O)c3)nc(Nc3ccc(-c4ccc(Nc5nc(Nc6cccc(C(=O)N(CCC(N)=O)CCC(N)=O)c6)nc(Nc6cccc(C(=O)N(CCC(N)=O)CCC(N)=O)c6)n5)cc4S(=O)(=O)O)c(S(=O)(=O)O)c3)n2)c1` gave an IC50 with Human orthopneumovirus above 25 µM.
On to `NC(=O)CCN(CCC(N)=O)S(=O)(=O)c1ccc(Nc2nc(Nc3ccc(S(=O)(=O)N(CCC(N)=O)CCC(N)=O)cc3)nc(Nc3ccc(-c4ccc(Nc5nc(Nc6ccc(S(=O)(=O)N(CCC(N)=O)CCC(N)=O)cc6)nc(Nc6ccc(S(=O)(=O)N(CCC(N)=O)CCC(N)=O)cc6)n5)cc4S(=O)(=O)O)c(S(=O)(=O)O)c3)n2)cc1`, for which the IC50 with Human alphaherpesvirus 1 came out at 17.7 µM; with Human orthopneumovirus, 2.9 µM; with Human betaherpesvirus 5, 14.7 µM.
On to `NC(=O)CCN(CCC(N)=O)S(=O)(=O)c1cccc(Nc2nc(Nc3cccc(S(=O)(=O)N(CCC(N)=O)CCC(N)=O)c3)nc(Nc3ccc(-c4ccc(Nc5nc(Nc6cccc(S(=O)(=O)N(CCC(N)=O)CCC(N)=O)c6)nc(Nc6cccc(S(=O)(=O)N(CCC(N)=O)CCC(N)=O)c6)n5)cc4C(=O)O)c(C(=O)O)c3)n2)c1`, for which the IC50 was found to be 7.5 µM with Human alphaherpesvirus 1, 0.35 µM in the test on Human orthopneumovirus and 0.9 µM in the test on Human betaherpesvirus 5.
On to `NS(=O)(=O)c1cccc(Nc2nc(Nc3cccc(S(N)(=O)=O)c3)nc(Nc3ccc(-c4ccc(Nc5nc(Nc6cccc(S(N)(=O)=O)c6)nc(Nc6cccc(S(N)(=O)=O)c6)n5)cc4S(=O)(=O)O)c(S(=O)(=O)O)c3)n2)c1`, for which the IC50 in the test with Human alphaherpesvirus 1 is 8.8 µM; in the test with Human orthopneumovirus it was 1.7 µM; in the test on Human betaherpesvirus 5, 1.2 µM.
Regarding `Cc1ccc(S(=O)(=O)N(CCC(N)=O)CCC(N)=O)cc1Nc1nc(Nc2ccc(-c3ccc(Nc4nc(Nc5cc(S(=O)(=O)N(CCC(N)=O)CCC(N)=O)ccc5C)nc(Nc5cc(S(=O)(=O)N(CCC(N)=O)CCC(N)=O)ccc5C)n4)cc3S(=O)(=O)O)c(S(=O)(=O)O)c2)nc(Nc2cc(S(=O)(=O)N(CCC(N)=O)CCC(N)=O)ccc2C)n1`, in the test with Human orthopneumovirus, the IC50 was above 25 µM.
On to `NC(=O)CCN(CCC(N)=O)S(=O)(=O)c1cccc(Nc2nc(Nc3cccc(S(=O)(=O)N(CCC(N)=O)CCC(N)=O)c3)nc(Nc3ccc(CCc4ccc(Nc5nc(Nc6cccc(S(=O)(=O)N(CCC(N)=O)CCC(N)=O)c6)nc(Nc6cccc(S(=O)(=O)N(CCC(N)=O)CCC(N)=O)c6)n5)cc4S(=O)(=O)O)c(S(=O)(=O)O)c3)n2)c1`, for which the IC50 is 22.5 µM in the test on Human orthopneumovirus and above 25 µM in the test on Human betaherpesvirus 5.
As to `NC(=O)CCN(CCC(N)=O)S(=O)(=O)c1cccc(Nc2nc(Nc3cccc(S(=O)(=O)N(CCC(N)=O)CCC(N)=O)c3)nc(Nc3ccc(-c4ccc(Nc5nc(Nc6cccc(S(=O)(=O)N(CCC(N)=O)CCC(N)=O)c6)nc(Nc6cccc(S(=O)(=O)N(CCC(N)=O)CCC(N)=O)c6)n5)cc4CO)c(CO)c3)n2)c1`, the IC50 in the test on Human alphaherpesvirus 1, with Human orthopneumovirus and with Human betaherpesvirus 5 was above 25 µM throughout.
On to `Cc1cc(-c2ccc(Nc3nc(Nc4cccc(S(=O)(=O)N(CCC(N)=O)CCC(N)=O)c4)nc(Nc4cccc(S(=O)(=O)N(CCC(N)=O)CCC(N)=O)c4)n3)c(C)c2)ccc1Nc1nc(Nc2cccc(S(=O)(=O)N(CCC(N)=O)CCC(N)=O)c2)nc(Nc2cccc(S(=O)(=O)N(CCC(N)=O)CCC(N)=O)c2)n1`, for which the results for the IC50 in the test with Human alphaherpesvirus 1, in the test on Human orthopneumovirus and in the test with Human betaherpesvirus 5 were 25 µM, above 25 µM and above 25 µM, respectively.
With `NC(=O)CCN(CCC(N)=O)S(=O)(=O)c1cccc(Nc2nc(Nc3cccc(S(=O)(=O)N(CCC(N)=O)CCC(N)=O)c3)nc(Nc3ccc(-c4ccc(Nc5nc(Nc6cccc(S(=O)(=O)N(CCC(N)=O)CCC(N)=O)c6)nc(Nc6cccc(S(=O)(=O)N(CCC(N)=O)CCC(N)=O)c6)n5)cc4S(=O)(=O)O)c(S(=O)(=O)O)c3)n2)c1`, the IC50 was above 25 µM with Human alphaherpesvirus 1, 0.05 µM in the test on Human orthopneumovirus and 18.5 µM in the test on Human betaherpesvirus 5.
Consider `COC(=O)c1cc(Nc2nc(Nc3cccc(S(=O)(=O)N(CCC(N)=O)CCC(N)=O)c3)nc(Nc3cccc(S(=O)(=O)N(CCC(N)=O)CCC(N)=O)c3)n2)ccc1-c1ccc(Nc2nc(Nc3cccc(S(=O)(=O)N(CCC(N)=O)CCC(N)=O)c3)nc(Nc3cccc(S(=O)(=O)N(CCC(N)=O)CCC(N)=O)c3)n2)cc1C(=O)OC`, for which the IC50 with Human orthopneumovirus and with Human betaherpesvirus 5 was above 25 µM in each case.
In the case of `NC(=O)CCN(CCC(N)=O)S(=O)(=O)c1cccc(Nc2nc(Nc3cccc(S(=O)(=O)N(CCC(N)=O)CCC(N)=O)c3)nc(Nc3ccc(/C=C/c4ccc(Nc5nc(Nc6cccc(S(=O)(=O)N(CCC(N)=O)CCC(N)=O)c6)nc(Nc6cccc(S(=O)(=O)N(CCC(N)=O)CCC(N)=O)c6)n5)cc4S(=O)(=O)O)c(S(=O)(=O)O)c3)n2)c1`, the IC50 with Human alphaherpesvirus 1 is 5.5 µM; in the test on Human orthopneumovirus, 0.15 µM; in the test with Human betaherpesvirus 5 it was above 25 µM.
